Measurements taken from ChEMBL document CHEMBL4385668, “Synthesis and in vitro anticancer activity of new gemcitabine-nucleoside analogue dimers containing methyltriazole or ester-methyltriazole linker” (Bioorg Med Chem Lett, 2019).

What was measured:
[1] = Drug metabolism in human HeLa cells assessed as gemcitabine release incubated for 12 hrs by HPLC/MS method; format: ADME, cell-based
Summary of the method: (§1)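 HeLa cells were incubated with the dimer at 37 °C for 12 h. Cell lysate was analysed by HPLC/MS for released gemcitabine, the deamination product dFdU and the thymidine-triazole fragment. A separately synthesized sample of the thymidine-triazole fragment was used as the reference.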

[2] = Drug metabolism in human HeLa cells assessed as 3'-[4-(hydroxymethyl)-(1,2,3-triazol-1-yl)]-3'-deoxythymidine release incubated for 12 hrs by HPLC/MS method; format: ADME, cell-based; summary of the method: as §1
[3] = Drug metabolism in human HeLa cells assessed as 2',2'-difluoro-2'-deoxyuridine release incubated for 12 hrs by HPLC/MS method; format: ADME, cell-based; summary of the method: as §1
HeLa = assay: Cytotoxicity in human HeLa cells assessed as reduction in cell viability incubated for 72 hrs by SRB assay; format: functional, cell-based
Summary of the method: (§2)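 SRB assay of cell viability in human cancer lines (HeLa, KB, A549, U87, HepG2) and normal dermal fibroblasts (HDF). IC50 values are […] of three independent experiments.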

KB = assay: Cytotoxicity in human KB cells assessed as reduction in cell viability incubated for 72 hrs by SRB assay; format: functional, cell-based; summary of the method: as §2
A549 = assay: Cytotoxicity in human A549 cells assessed as reduction in cell viability incubated for 72 hrs by SRB assay; format: functional, cell-based; details: A549, 72 h; summary of the method: as §2
U-87 MG = assay: Cytotoxicity in human U87 cells assessed as reduction in cell viability incubated for 72 hrs by SRB assay; format: functional, cell-based, U-87MG ATCC; summary of the method: as §2
HepG2 = assay: Cytotoxicity in human HepG2 cells assessed as reduction in cell viability incubated for 72 hrs by SRB assay; format: functional, cell-based; details: HepG2, 72 h; summary of the method: as §2
NHDF = assay: Cytotoxicity in human NHDF cells assessed as reduction in cell viability incubated for 72 hrs by SRB assay; format: cell-based; summary of the method: as §2
[4] = Selectivity index, ratio of IC50 for cytotoxicity in human NHDF cells to IC50 for cytotoxicity in human HeLa cells
Summary of the method: (§3)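 Selectivity index is the IC50 in normal HDF fibroblasts divided by the IC50 in the given cancer line.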

[5] = Selectivity index, ratio of IC50 for cytotoxicity in human NHDF cells to IC50 for cytotoxicity in human KB cells; summary of the method: as §3
[6] = Selectivity index, ratio of IC50 for cytotoxicity in human NHDF cells to IC50 for cytotoxicity in human A549 cells; summary of the method: as §3
[7] = Selectivity index, ratio of IC50 for cytotoxicity in human NHDF cells to IC50 for cytotoxicity in human U87 cells; summary of the method: as §3
[8] = Selectivity index, ratio of IC50 for cytotoxicity in human NHDF cells to IC50 for cytotoxicity in human HepG2 cells; summary of the method: as §3

In the case of `Cc1cn([C@H]2C[C@H](n3cc(COC(=O)Nc4ccn([C@@H]5O[C@H](CO)[C@@H](O)C5(F)F)c(=O)n4)nn3)[C@@H](CO)O2)c(=O)[nH]c1=O`, the Drug metabolism [1] is reported as “Metabolite_Detected”, the Drug metabolism [2] is reported as “Metabolite_Detected” and the Drug metabolism [3] is reported as “Metabolite_Notdetected”. It also gave an IC50 (HeLa) of 1520 nM, an IC50 (KB) of 1550 nM and an IC50 (A549) of 1670 nM. For the same compound, the IC50 (U-87 MG) was 1890 nM, the IC50 (HepG2) was 1530 nM and the IC50 (NHDF) was 6700 nM. For the same compound, the “Ratio IC50” value [4] was 4.41, the “Ratio IC50” value [5] was 4.32 and the “Ratio IC50” value [6] was 4.01. For the same compound, the “Ratio IC50” value [7] was 3.55 and the “Ratio IC50” value [8] was 4.38.
